Reference: ChEMBL document CHEMBL4265871, “Novel alkylated azoles as potent antifungals” (Eur J Med Chem, 2017)
Converted amounts (≈) assume the structure as drawn.

Legend:
Candida albicans [1] = assay: Antifungal activity against Candida albicans ATCC 10231 incubated for 48 hrs by modified CLSI M27-A3 protocol based method; assay type: functional; conditions: ATCC 10231, 48 h, read-out: MIC100
Procedure, shortened: (§1)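 For C. albicans ATCC 10231, C. krusei ATCC 6258 and C. parapsilosis ATCC 22019, MIC-0 was read, meaning complete growth inhibition. For azole controls, MIC-2 (50% growth inhibition) was reported instead. Caspofungin and voriconazole were tested here; other controls came from earlier work.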

Candida albicans [2] = assay: Antifungal activity against Candida albicans ATCC 64124 incubated for 48 hrs by modified CLSI M27-A3 protocol based method; assay type: functional; conditions: ATCC 64124, 48 h
Candida albicans [3] = assay: Antifungal activity against ITC and FLC-susceptible Candida albicans ATCC MYA-2310 incubated for 48 hrs by modified CLSI M27-A3 protocol based method; assay type: functional; conditions: ATCC MYA-2310, 48 h
Candida albicans [4] = assay: Antifungal activity against ITC and FLC-resistant Candida albicans ATCC 1237 incubated for 48 hrs by modified CLSI M27-A3 protocol based method; assay type: functional; conditions: ATCC 1237, 48 h
Procedure, shortened: (§2)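 Because these Candida strains show trailing growth, MIC-2 was read, meaning 50% growth inhibition. Caspofungin and voriconazole were tested here; other controls came from earlier work.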

Candida albicans [5] = assay: Antifungal activity against ITC and FLC-resistant Candida albicans ATCC MYA-1003 incubated for 48 hrs by modified CLSI M27-A3 protocol based method; assay type: functional; conditions: ATCC MYA-1003, 48 h; procedure, shortened: as §2
Pichia kudriavzevii = assay: Antifungal activity against Candida krusei ATCC 6258 incubated for 48 hrs by modified CLSI M27-A3 protocol based method; assay type: functional; conditions: ATCC 6258, 48 h, read-out: MIC100; procedure, shortened: as §1
Candida parapsilosis = assay: Antifungal activity against Candida parapsilosis ATCC 22019 incubated for 48 hrs by modified CLSI M27-A3 protocol based method; assay type: functional; conditions: Lodderomyces parapsilosis, ATCC 22019, 48 h; read-out: MIC100; procedure, shortened: as §1
[6] = Toxicity in human A549 cells assessed as reduction in cell viability incubated for 24 hrs by resazurin dye based assay
Procedure, shortened: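 Toxicity tested in the nucleated lines A549 and BEAS-2B to give EC50 values. Selectivity index is EC50 against the mammalian line divided by the MIC against a given fungal strain.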

[7] = Hemolytic activity in mouse erythrocytes assessed as hemolysis level at 1.95 ug/ml incubated for 1 hr at 37 degC; assay type: ADME, cell-based, Erythrocyte; conditions: read-out: Activity
Procedure, shortened: (§3)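 Mouse erythrocytes incubated 1 h at 37 °C with test agents over 1.95 to 125 µg/mL. Percent lysis is read for each concentration.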

[8] = Hemolytic activity in mouse erythrocytes assessed as hemolysis level at 7.8 ug/ml incubated for 1 hr at 37 degC; assay type: ADME, cell-based, Erythrocyte; conditions: read-out: Activity; procedure, shortened: as §3
[9] = Hemolytic activity in mouse erythrocytes assessed as hemolysis level at 31.3 ug/ml incubated for 1 hr at 37 degC; assay type: ADME, cell-based, Erythrocyte; conditions: read-out: Activity; procedure, shortened: as §3
[10] = Hemolytic activity in mouse erythrocytes assessed as hemolysis level at 125 ug/ml incubated for 1 hr at 37 degC; assay type: ADME, cell-based, Erythrocyte; conditions: read-out: Activity; procedure, shortened: as §3
[11] = Selectivity index, ratio of EC50 for toxicity in human A549 cells to MIC100 for antifungal activity against Candida albicans ATCC 10231; assay type: cell-based; conditions: read-out: Selectivity Index
Procedure, shortened: (§4)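 Selectivity index is the EC50 against the mammalian line (A549 or BEAS-2B) divided by the MIC against the given fungal strain.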

[12] = Selectivity index, ratio of EC50 for toxicity in human BEAS2B cells to MIC50 for antifungal activity against Candida albicans ATCC 64124; assay type: cell-based; conditions: BEAS-2B cells, read-out: Selectivity Index; procedure, shortened: as §4
[13] = Selectivity index, ratio of EC50 for toxicity in human BEAS2B cells to MIC100 for antifungal activity against Candida albicans ATCC 10231; assay type: cell-based; conditions: BEAS-2B cells, read-out: Selectivity Index; procedure, shortened: as §4
[14] = Selectivity index, ratio of EC50 for toxicity in human A549 cells to MIC50 for antifungal activity against ITC and FLC-resistant Candida albicans ATCC MYA-90819; assay type: cell-based; conditions: read-out: Selectivity Index; procedure, shortened: as §4
[15] = Selectivity index, ratio of EC50 for toxicity in human BEAS2B cells to MIC50 for antifungal activity against ITC and FLC-resistant Candida albicans ATCC MYA-90819; assay type: cell-based; conditions: BEAS-2B cells, read-out: Selectivity Index
Procedure, shortened: (§5)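 Ratio of the compound's EC50 against BEAS-2B cells to its MIC against the named C. albicans strain. […] For C. albicans strains other than ATCC 10231, trailing growth meant MIC-2 was taken, meaning 50% growth inhibition.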

[16] = Selectivity index, ratio of EC50 for toxicity in human A549 cells to MIC50 for antifungal activity against ITC and FLC-susceptible Candida albicans ATCC MYA-2310; assay type: cell-based; conditions: read-out: Selectivity Index; procedure, shortened: as §4
[17] = Selectivity index, ratio of EC50 for toxicity in human BEAS2B cells to MIC50 for antifungal activity against ITC and FLC-susceptible Candida albicans ATCC MYA-2310; assay type: cell-based; conditions: BEAS-2B cells, read-out: Selectivity Index; procedure, shortened: as §5
[18] = Selectivity index, ratio of EC50 for toxicity in human BEAS2B cells to MIC50 for antifungal activity against ITC and FLC-resistant Candida albicans ATCC 1237; assay type: cell-based; conditions: BEAS-2B cells, read-out: Selectivity Index; procedure, shortened: as §4
[19] = Selectivity index, ratio of EC50 for toxicity in human BEAS2B cells to MIC50 for antifungal activity against ITC and FLC-resistant Candida albicans ATCC MYA-1003; assay type: cell-based; conditions: BEAS-2B cells, read-out: Selectivity Index; procedure, shortened: as §4
[20] = Selectivity index, ratio of EC50 for toxicity in human A549 cells to MIC50 for antifungal activity against Candida glabrata ATCC 2001; assay type: cell-based; conditions: read-out: Selectivity Index; procedure, shortened: as §4
[21] = Selectivity index, ratio of EC50 for toxicity in human BEAS2B cells to MIC50 for antifungal activity against Candida glabrata ATCC 2001; assay type: cell-based; conditions: BEAS-2B cells, read-out: Selectivity Index; procedure, shortened: as §4
[22] = Selectivity index, ratio of […] for toxicity in human A549 cells to MIC50 for antifungal activity against Aspergillus flavus ATCC MYA-3631; assay type: cell-based; conditions: read-out: Selectivity Index
[23] = Selectivity index, ratio of […] for toxicity in human BEAS2B cells to MIC50 for antifungal activity against Aspergillus flavus ATCC MYA-3631; assay type: cell-based; conditions: BEAS-2B cells, read-out: Selectivity Index
[24] = Selectivity index, ratio of […] for toxicity in human A549 cells to MIC50 for antifungal activity against Aspergillus nidulans ATCC 38163; assay type: cell-based; conditions: read-out: Selectivity Index
[25] = Selectivity index, ratio of […] for toxicity in human BEAS2B cells to MIC50 for antifungal activity against Aspergillus terreus ATCC MYA-3633; assay type: cell-based; conditions: BEAS-2B cells, read-out: Selectivity Index
in vitro = conditions: mouse, mouse erythrocytes
[26] = Selectivity index, ratio of EC50 for toxicity in human A549 cells to MIC50 for antifungal activity against Candida krusei ATCC 6258
[27] = Selectivity index, ratio of EC50 for toxicity in human BEAS2B cells to MIC50 for antifungal activity against Candida krusei ATCC 6258; conditions: BEAS-2B cells
[28] = Selectivity index, ratio of EC50 for toxicity in human A549 cells to MIC for antifungal activity against Candida parapsilosis ATCC 22019
[29] = Selectivity index, ratio of EC50 for toxicity in human BEAS2B cells to MIC for antifungal activity against Candida parapsilosis ATCC 22019; conditions: BEAS-2B cells

| Compound | MIC (Candida albicans [1]) | MIC50 (Candida albicans [2]) | MIC50 (Candida albicans [3]) | MIC50 (Candida albicans [4]) | MIC50 (Candida albicans [5]) | MIC (Pichia kudriavzevii) | MIC (Candida parapsilosis) | EC50 at 24 h [6] | hemolysis at 1 h, 1.95 ug/ml [7] | hemolysis at 1 h, 7.8 ug/ml [8] | hemolysis at 1 h, 31.3 ug/ml [9] | hemolysis at 1 h, 125 ug/ml [10] | selectivity ratio [11] | selectivity ratio [12] | selectivity ratio [13] | selectivity ratio [14] | selectivity ratio [15] | selectivity ratio [16] | selectivity ratio [17] | selectivity ratio [18] | also measured |
| --- | --- | --- | --- | --- | --- | --- | --- | --- | --- | --- | --- | --- | --- | --- | --- | --- | --- | --- | --- | --- | --- |
| CCCCCCC(O)(Cn1cncn1)c1ccccc1Cl (stereo not drawn) | 25.3 µM (≈ 7.79 µg/mL) | > 102 µM | 6.3 µM (≈ 1.94 µg/mL) | 3.2 µM (≈ 0.985 µg/mL) | 25.3 µM (≈ 7.79 µg/mL) | 0.39 µM (≈ 0.12 µg/mL) | 0.39 µM (≈ 0.12 µg/mL) | > 31.3 µg/mL | 0% | 0% | 0% | 92% | 4 | 1 | 4 | 16 | 16 | 16 | 16 | 32 | selectivity ratio [19]: 4; selectivity ratio [20]: 32; selectivity ratio [21]: 32; selectivity ratio [22]: 8 to 16; selectivity ratio [23]: 8 to 16; selectivity ratio [24]: 522; selectivity ratio [25]: 65; hemolysis at 1 h, 62.5 ug/ml (in vitro): 81.7%; selectivity ratio [26]: 261; selectivity ratio [27]: 261; selectivity ratio [28]: 261; selectivity ratio [29]: 261 |
| CCCCCCC(O)(Cn1cncn1)c1ccc(F)cc1 (stereo not drawn) | 53.5 µM (≈ 15.6 µg/mL) | > 107 µM | 26.8 µM (≈ 7.81 µg/mL) | 107 µM (≈ 31.3 µg/mL) | 26.8 µM (≈ 7.81 µg/mL) | 3.3 µM (≈ 0.962 µg/mL) | 1.6 µM (≈ 0.466 µg/mL) | > 31.3 µg/mL | 0% | 5.2% | 0% | 24.1% | 2 | 1 | 2 | 32 | 32 | 4 | 4 | 1 | selectivity ratio [19]: 4; selectivity ratio [20]: 4; selectivity ratio [21]: 4; selectivity ratio [22]: 1; selectivity ratio [23]: 1; selectivity ratio [24]: 16; selectivity ratio [25]: 2; hemolysis at 1 h, 62.5 ug/ml (in vitro): 7%; selectivity ratio [26]: 32; selectivity ratio [27]: 32; selectivity ratio [28]: 65; selectivity ratio [29]: 65 |
| CCCCCC(O)(Cn1cncn1)c1ccc(F)cc1F (stereo not drawn) | 6.6 µM (≈ 1.95 µg/mL) | 26.4 µM (≈ 7.8 µg/mL) | 26.4 µM (≈ 7.8 µg/mL) | 26.4 µM (≈ 7.8 µg/mL) | 6.6 µM (≈ 1.95 µg/mL) | 0.81 µM (≈ 0.239 µg/mL) | < 0.1 µM | > 31.3 µg/mL | 0% | 0% | 10.1% | 45.4% | 16 | 4 | 16 | 8 | 8 | 4 | 4 | 4 | selectivity ratio [19]: 16; selectivity ratio [20]: 4; selectivity ratio [21]: 4; selectivity ratio [22]: 2; selectivity ratio [23]: 2; selectivity ratio [24]: 32; selectivity ratio [25]: 1; hemolysis at 1 h, 62.5 ug/ml (in vitro): 25.2%; selectivity ratio [26]: 130; selectivity ratio [27]: 130; selectivity ratio [28]: 1040; selectivity ratio [29]: 1040 |
| CCCCC(O)(Cn1cncn1)c1ccc(F)cc1F (stereo not drawn) | 6.9 µM (≈ 1.94 µg/mL) | 55.5 µM (≈ 15.6 µg/mL) | 112 µM (≈ 31.4 µg/mL) | 55.5 µM (≈ 15.6 µg/mL) | 13.9 µM (≈ 3.91 µg/mL) | 0.21 µM (≈ 0.0591 µg/mL) | < 0.11 µM | > 31.3 µg/mL | 0% | 0% | 3.7% | 0% | 16 | 2 | 19 | 2 | 2 | 1 | 1 | 2 | selectivity ratio [19]: 9; selectivity ratio [20]: 1; selectivity ratio [21]: 1; selectivity ratio [22]: 2; selectivity ratio [23]: 2; selectivity ratio [24]: 16; selectivity ratio [25]: 2; hemolysis at 1 h, 62.5 ug/ml (in vitro): 0%; selectivity ratio [26]: 522; selectivity ratio [27]: 600; selectivity ratio [28]: 1040; selectivity ratio [29]: 1200 |
